Data on 83 variants can be found in the RNAGym collection of RNA variant scans (doi:10.1126/science.aae0568).

Fewer inactive variants are shown than the library holds.

B1: tRNA (parent)
chain: GUUCCGUUGGCGUAAUGGUAACGCGUCUCCCUCCUAAGGAGAAGACUGCGGGUUCGAGUCCCGUACGGAACG

In the series the parent is B1. Kind of series: yeast fitness relative to wild type (ratio to wild type); higher = fitter; tRNA-Arg(CCU), competitive growth, 37 C, YPD. Summed up: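 For this measurement, the tRNA-Arg(CCU) gene was varied by chemical synthesis at a 3% per-site mutation rate across 69 sites, and each variant was placed at the native genomic locus in Saccharomyces cerevisiae. The pooled strains went through a 24-hour competition in YPD at 37°C in six parallel replicates, with amplicons from start and end populations read by 100-nucleotide paired-end sequencing. Darwinian fitness relative to wild type followed from the change in each genotype's frequency. Genotypes needed ≥ 100 starting reads, and estimates < 0.5 were set to 0.5.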
Turning to C11G A42G A45U, the yeast fitness is ≤ 0.5.
Then C11G A14U G17A A36G G41A, with 0.582; and C11G C24U A42U A43U, with 0.653; and C11G A15G C33G A37G C60A, with 0.582.
As to C11A G25C C29U C62A, the yeast fitness was ≤ 0.5.
To C11A U47C G52C belongs ≤ 0.5; to C11G A14G G48A C55U C66U G68C A69U, ≤ 0.5; to C11A G25C C29U A43U A65C A70U, ≤ 0.5.
To C11G A15C C24U A43U C66U belongs ≤ 0.5.
Then C11G C24A A43C, with ≤ 0.5; and C11G A21G G23C C30A, with 0.733.
C11G A21C U26A C34U: the yeast fitness was ≤ 0.5.
For C11G A15C G41A C49G, the yeast fitness was ≤ 0.5.
Turning to C11A U19C, the yeast fitness is 0.706.
Consider C11G C27U A37U C49U, for which the yeast fitness is ≤ 0.5.
Turning to C11A G41A G56A C62A, the yeast fitness was ≤ 0.5.
Then C11G A36C G56A A65G, with ≤ 0.5; and C11G C22U A40C C46U C60A, with ≤ 0.5.
As to C11A U32A C34A A65C, the yeast fitness is ≤ 0.5.
C11A G68C: the yeast fitness was determined as 0.656.
On to C11G C22U C24G C30G, for which the yeast fitness is ≤ 0.5.
In the case of C11A U13C C27A G63A, the yeast fitness is ≤ 0.5.
Consider C11G A36U C66U, for which the yeast fitness was ≤ 0.5.
Then C11G C22U G63C, with ≤ 0.5; and C11G A20C C24U A36C C66U G67A, with ≤ 0.5; and C11A U28C C46A C55U C61U, with ≤ 0.5.
Then C11A U54C A57U, with 0.565; and C11A U13A A42U C55A, with ≤ 0.5; and C11G A15C C24G C46A C66U, with ≤ 0.5.
To C11G C27G C31A C60G belongs ≤ 0.5; to C11A U16C U32G A36G C49G C55A, 0.53.
C11G A21G C29G A40C U54A: the yeast fitness was ≤ 0.5.
Then C11A U16C U32G, with 0.523.
Then C11G A15U C22U A42G C66U, with ≤ 0.5; and C11G A15C U47G, with ≤ 0.5.
Then C11G A15C C34U U47C G48A C55U, with ≤ 0.5; and C11G A40G C60U U64C, with ≤ 0.5.
On to C11G C27U A37U G44A C62A, for which the yeast fitness was determined as 0.511.
To C11G A37C C46G G48A C49U belongs ≤ 0.5; to C11G C22U U53C, ≤ 0.5.
For C11A U16C G18C A45C A57C G68C A69G, the yeast fitness was ≤ 0.5.
Then C11G A36C G68A, with 0.506; and C11G A14U G17A C61G C62G, with ≤ 0.5; and C11G A40C C61U, with ≤ 0.5.
Consider C11G A42G A45U U47C U64C A70C, for which the yeast fitness was ≤ 0.5.
To C11A U28G C34U G67A belongs ≤ 0.5; to C11G A20G C62A, ≤ 0.5.
To C11A U19A U47C C55A C61U belongs ≤ 0.5; to C11G C22G C62U, ≤ 0.5.
Then C11A G52C C61G, with 0.618; and C11A U16C U32G C49U G56A A65C, with ≤ 0.5.
In the case of C11G A15U C24G A40G A42U, the yeast fitness was ≤ 0.5.
To C11A U59C C60A U64A belongs ≤ 0.5.
C11G A21U C24G G51A: the yeast fitness was ≤ 0.5.
Then C11G C22U C30A, with ≤ 0.5; and C11G A14G U35A C66U, with 0.535.
For the variant C11G A37C C62G C66U, the yeast fitness was ≤ 0.5.
To C11G A14C A57C C61A A69C belongs 0.581; to C11G C27U A43C A65G, ≤ 0.5; to C11A U64C, 0.638.
With C11G A21C A36U, the yeast fitness turned out to be 0.511.
Take C11A U13A C31G: the yeast fitness amounted to 0.608.
Then C11A U19A C29A U32A U54C C55G C60G A65G, with ≤ 0.5; and C11A G51A U53A, with ≤ 0.5; and C11G A14C C33G A45U C62G A65G, with ≤ 0.5.
C11A U13G C27G: the yeast fitness was ≤ 0.5.
To C11G A36U A45U G51C C55U belongs ≤ 0.5; to C11A U19G A36G U54C A65U, 0.538; to C11A U32C, 0.739.
For C11G C27G C29G C34U, the yeast fitness was determined as 0.599.
Consider C11G C22A C31U A42G C66U, for which the yeast fitness is ≤ 0.5.
Then C11G A57G C61U, with 0.588; and C11G C24A U28G, with ≤ 0.5; and C11A G39A, with 0.63.
Consider C11G A20G U47G, for which the yeast fitness is ≤ 0.5.
To C11A U35G C46A C49U C60U belongs ≤ 0.5; to C11A U13A A20G G68C A69C, 0.626; to C11G A20C C24U A36C U47A G56C C60G, ≤ 0.5.
As for C11G A65U A69U, the yeast fitness was found to be 0.625.
As for C11G A21U G51C, the yeast fitness is ≤ 0.5.
To C11A U16C U32G C49G C55A C66G A70C belongs ≤ 0.5; to C11G A45G, 0.636; to C11G A14G A37G G44A G63A, 0.55.
